Consider 1 molecule from ChEMBL document CHEMBL1154181 (J Med Chem, 2009).

Assay [1] relates to Mus musculus. As to the kind of experiment: Ratio of compound ED50 to morphine ED50 for antinociceptive activity against radiant heat-induced nociception in icv dosed CD1 mouse. Type of assay: functional. The essentials: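 Male CD-1 mice (25–30 g) given the compound or morphine hydrochloride into the right lateral ventricle. Tail flick used radiant heat focused 3–4 cm from the tail tip, with a 15 s cutoff, and latency was read at 15–120 min. %MPE was made quantal at peak time. ED50 came from at least four groups of six mice, and both ED50s were obtained the same way.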

The test system of assay [2] is Mus musculus. Kind of assay: Ratio of morphine ED50 to compound ED50 for antinociceptive activity against thermal nociception in po dosed CD1 mouse. Type of assay: functional. The method, boiled down:
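Compound and morphine were dosed po in male CD-1 mice. Hot plate was held at 48.5 ± 0.1 °C, scored as paw lick, jerk or jump, with a 60 s cutoff, read at 15–90 min. Tail flick used radiant heat with a 15 s cutoff. Baseline was the mean of three readings. Peak-time %MPE was made quantal, and ED50 came from at least four groups of six mice.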

Assay [3] concerns the target T1, Alpha-2C adrenergic receptor (Homo sapiens) (UniProt P18825).
T1 sequence (whole entry): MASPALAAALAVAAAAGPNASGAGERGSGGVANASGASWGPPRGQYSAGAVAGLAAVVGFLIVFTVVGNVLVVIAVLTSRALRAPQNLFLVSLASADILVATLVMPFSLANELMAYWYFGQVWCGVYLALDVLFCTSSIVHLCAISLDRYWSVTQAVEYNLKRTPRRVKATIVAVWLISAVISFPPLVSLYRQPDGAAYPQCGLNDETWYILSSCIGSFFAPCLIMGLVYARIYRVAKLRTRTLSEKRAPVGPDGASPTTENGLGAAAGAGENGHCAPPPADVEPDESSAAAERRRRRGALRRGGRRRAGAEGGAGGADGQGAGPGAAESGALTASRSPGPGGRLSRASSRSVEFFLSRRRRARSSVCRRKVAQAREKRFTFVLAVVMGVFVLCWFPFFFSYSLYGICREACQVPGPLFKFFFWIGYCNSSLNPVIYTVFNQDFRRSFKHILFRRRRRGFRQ
As to the kind of experiment: Inhibition of radioligand binding to human adrenergic Alpha-2C receptor at 10 uM after 60 mins.

Assay [4] concerns the target T2, Alpha-2A adrenergic receptor (Homo sapiens, UniProt P08913).
T2 sequence (P08913 whole entry): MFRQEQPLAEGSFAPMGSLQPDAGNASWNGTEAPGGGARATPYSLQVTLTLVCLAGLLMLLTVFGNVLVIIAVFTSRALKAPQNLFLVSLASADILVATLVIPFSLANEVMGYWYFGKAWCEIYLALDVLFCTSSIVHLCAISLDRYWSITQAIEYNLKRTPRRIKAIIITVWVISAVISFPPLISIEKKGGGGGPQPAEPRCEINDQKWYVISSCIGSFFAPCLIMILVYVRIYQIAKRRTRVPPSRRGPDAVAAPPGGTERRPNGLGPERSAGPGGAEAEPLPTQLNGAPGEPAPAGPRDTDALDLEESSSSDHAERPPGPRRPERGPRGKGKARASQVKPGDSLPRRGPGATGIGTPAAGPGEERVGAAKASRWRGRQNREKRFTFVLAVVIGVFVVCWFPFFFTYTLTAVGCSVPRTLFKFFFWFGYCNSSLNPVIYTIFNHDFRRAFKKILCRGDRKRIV
As to the kind of experiment: Displacement of [3H][…] from human recombinant adrenergic alpha2A receptor expressed in insect Sf9 cells after 60 mins.

Assay [5] deals with T3, Alpha-2A adrenergic receptor (Homo sapiens) (UniProt P08913).
T3 sequence (whole entry): T2 sequence (P08913 whole entry)
As to the kind of experiment: Inhibition of [3H][…] binding to human recombinant adrenergic alpha2A receptor expressed in insect Sf9 cells at 10 uM after 60 mins. The method, boiled down: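 Sf9 membranes expressing human recombinant α2A, with 1 nM [3H]-MK-912. Nonspecific binding defined by 10 μM WB-4101. Buffer 50 mM Tris-HCl pH 7.4, 12.5 mM MgCl2, 2 mM EDTA. Incubated 60 min at 25 °C, then filtered and counted by scintillation. Duplicate; 1% DMSO final.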

For assay [6], the system named is Mus musculus. Kind of assay: Antinociceptive activity in sc dosed mouse assessed as reduction in number of noxious stimulus-induced writhes. Type of assay: functional.
Assay [7] deals with Mus musculus. As to the kind of experiment: Antinociceptive activity against radiant heat-induced nociception in po dosed CD1 mouse assessed as increase in tail withdrawal latency measured after 15 to 120 mins postdose by tail flick test. It counts as functional. The method, boiled down:
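Male CD-1 mice, 25–30 g; oral dosing. Radiant heat focused 3–4 cm from tail tip of hand-restrained mice; tail withdrawal latency recorded, cutoff 15 s at 15 V. Baseline = mean of three readings 15 min apart; latency at 15–120 min.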

Assay [8] deals with Mus musculus. As to the kind of experiment: Antinociceptive activity against radiant heat-induced nociception in po dosed CD1 mouse assessed as increase in tail withdrawal latency measured after 15 to 120 mins postdose by tail flick test in presence of 1 mg/kg, ip opioid receptor antagonist naloxone hydrochloride administered 30 mins before compound infusion. Type of assay: functional. The method, boiled down: (§1)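 Antagonist given ip 30 min before oral dosing (naloxone 1, mecamylamine 2, yohimbine 2, CGP 35348 50 mg/kg). Tail flick with radiant heat at the tail tip, cut-off 15 s; latencies at 15–120 min converted to %MPE. Peak-time quantal response (≥50% MPE); ED50 from at least four groups of six male CD-1 mice.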
In general terms: Hot-plate and tail-flick tests time the reaction to a heat stimulus.

Assay [9] has as its system Mus musculus. Kind of assay: Antinociceptive activity against radiant heat-induced nociception in po dosed CD1 mouse assessed as increase in tail withdrawal latency measured after 15 to 120 mins postdose by tail flick test in presence of 50 mg/kg, ip GABAB receptor antagonist CGP-35348 administered 30 mins before compound infusion. It counts as functional. The method, boiled down: as §1

Assay [10] deals with Mus musculus. As to the kind of experiment: Antinociceptive activity against radiant heat-induced nociception in po dosed CD1 mouse assessed as increase in tail withdrawal latency measured after 15 to 120 mins postdose by tail flick test in presence of 2 mg/kg, ip alpha-2-adrenergic receptor antagonist yohimbine hydrochloride administered 30 mins before compound infusion. It counts as functional. The method, boiled down:
as §1

Assay [11] concerns Mus musculus. Kind of assay: Antinociceptive activity against thermal nociception in po dosed CD1 mouse assessed as increase in latency period to elicit jumping or hind paw licking measured after 15 to 90 mins postdose by hot plate method in presence of 1 mg/kg, ip opioid receptor antagonist naloxone hydrochloride administered 30 mins before compound infusion. Type of assay: functional. The essentials:
(§2)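 Antagonist given ip 30 min before oral dosing (naloxone 1, mecamylamine 2, yohimbine 2, CGP 35348 50 mg/kg). Hot plate at 48.5 ± 0.1 °C inside a cylinder, cut-off 60 s; latencies at 15–90 min as %MPE. Peak-time quantal response (≥50% MPE); ED50 from at least four groups of six male CD-1 mice.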

The test system of assay [12] is Mus musculus. Kind of assay: Antinociceptive activity against thermal nociception in po dosed CD1 mouse assessed as increase in latency period to elicit jumping or hind paw licking measured after 15 to 90 mins postdose by hot plate method in presence of 50 mg/kg, ip GABAB receptor antagonist CGP 35348 administered 30 mins before compound infusion. It counts as functional. The essentials:
as §2

Assay [13] has as its system Mus musculus. Kind of assay: Antinociceptive activity against thermal nociception in po dosed CD1 mouse assessed as increase in latency period to elicit jumping or hind paw licking measured after 15 to 90 mins postdose by hot plate method in presence of 2 mg/kg, ip alpha-2-adrenergic receptor antagonist yohimbine hydrochloride administered 30 mins before compound infusion. Type of assay: functional. The essentials: as §2

In general, Emax refers to the maximal effect, on the per cent scale that the assay sets. A word on the IC50: it is the concentration that gives 50% inhibition. In general, ED50 refers to the dose at which the effect has come halfway, by size or by number of responders.

Take `C=Cc1c(C)nn(CCCN2CCN(c3ccc(C)cc3)CC2)c(=O)c1N`: the figures for the “Ratio ED50” value in the assay on Mus musculus [1] and in the assay with Mus musculus [2] were 3 and 4, respectively. For the same molecule, the maximal effect (Emax) in [3] was 71%; in assay [5] it was 100%. Moreover, the 50% inhibitory concentration (IC50) in [4] came out at 320 nM. Moreover, the 50% effective dose (ED50) came to 2.5 mg/kg with Mus musculus [6]; 0.8 mg/kg in the assay with Mus musculus [7]; 1.2 mg/kg in the assay with Mus musculus [8]; 0.5 mg/kg in the assay with Mus musculus [9]; 6.1 mg/kg with Mus musculus [10]; 1.1 mg/kg in the assay on Mus musculus [11]. Moreover, the median effective dose (ED50) in the assay with Mus musculus [12] was determined as 0.6 mg/kg; in the assay on Mus musculus [13] it was 8.6 mg/kg.
